Source: PubChem
Only some compounds are listed: those with a hit (about 3.3% of all), similar ones and a draw of the others.
UHRF1 binding: UHRF1 methylated DNA binding inhibitors, primary screen, counter-screen for MBD2 inhibitor project, biochemical, TR-FRET, human UHRF1, single concentration; E3 ubiquitin-protein ligase UHRF1 (Homo sapiens), Q96T88; UHRF1 binding to methylated oligo; inhibition, % at 4.4 µM; 370,000 compounds, 0.75% hits; AID 687016, 2013; in the data active = inhibition above about 21%;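 note: UHRF1 SRA domain binding a hemimethylated CpG hairpin DNA probe; 0% = median of test compound wells and 100% = reference inhibitor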
MBD2 DNA inh: inhibitors of MBD2 binding to methylated DNA, primary screen, biochemical, TR-FRET, DNA-binding domain, human; 370,000 compounds, 0.31% hits; MBD2 binding to methylated oligonucleotide; inhibition, % at 4.4 µM; in the data active = inhibition above about 13%
LEDGF integ inh: blockers of LEDGF/p75-dependent integrase strand transfer – biochemical, TR-FRET, high throughput, primary screen. HIV-1 integrase (with human LEDGF/p75). TR-FRET IN-LEDGF/p75 DNA integration, Eu/Cy5. inhibition, % at 3.7 µM. 370,000 compounds, 0.64% hits;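 active = inhibition above the screen-wide mean plus 3 SD, cut at about 13% in these data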;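 note: signal is the Cy5 over europium emission ratio at 671 and 618 nm; 0% = plate median of compound wells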
PRMT1 FP inh: PRMT1 methyltransferase inhibitors, primary screen, biochemical, fluorescence polarization; recombinant PRMT1, activity-based probe fluorescence polarization; inhibition, % at 2.79 µM; 370,000 compounds, 1.3% hits; AID 652257, 2013;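 active = inhibition above about 21% made by adding two undisclosed values, limit read from the data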
Target sequence (Q99873 whole entry, looked up): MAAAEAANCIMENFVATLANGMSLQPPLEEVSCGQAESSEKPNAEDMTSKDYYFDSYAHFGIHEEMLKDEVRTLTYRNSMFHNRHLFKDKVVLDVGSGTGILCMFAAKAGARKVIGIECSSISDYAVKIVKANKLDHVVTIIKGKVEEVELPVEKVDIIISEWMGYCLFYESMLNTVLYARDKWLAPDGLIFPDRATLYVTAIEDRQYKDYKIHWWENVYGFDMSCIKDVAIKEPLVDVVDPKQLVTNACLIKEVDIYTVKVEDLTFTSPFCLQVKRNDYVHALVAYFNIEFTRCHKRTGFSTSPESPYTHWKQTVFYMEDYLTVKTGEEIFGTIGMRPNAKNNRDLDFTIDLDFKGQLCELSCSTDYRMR
TDP2 absorb: human TDP2 enzyme inhibitors, primary screen, biochemical, epi absorbance, recombinant enzyme; T5PNP hydrolysis, p-nitrophenol absorbance 415 nm; inhibition, % at 12.8 µM; 370,000 compounds, 0.34% hits; AID 720702, 2013;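 active = inhibition above the mean of all tested compounds plus 3 SD, set per campaign, cut at about 25% in these data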;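 note: 0% = DMSO with enzyme and 100% = buffer with substrate but no TDP2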
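Assay system: Recombinant human TDP2 | Quantity: 120 nM TDP2 per well | Incubation: 2 h at 37 °C | Signal: Epi absorbance | Evaluation: Percent inhibition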
SIAE inh: human SIAE inhibitors, primary screen, biochemical, fluorescence polarization, FP-Rh probe, 1536-well HTS; SIAE FP-Rh probe binding; 370,000 compounds, 0.69% hits; inhibition, % at 9.66 µM; Sialate O-acetylesterase (Homo sapiens), Q9HAT2;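 active = inhibition above a cutoff: mean of compounds within the control limits plus 3 SD of those, cut at about 17% in these data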;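 note: 0% = plate median of compound wells and 100% = probe without SIAE protein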
* hit, by the source's call.

SMILES	UHRF1 binding	MBD2 DNA inh	LEDGF integ inh	PRMT1 FP inh	TDP2 absorb	SIAE inh
CCCC(=O)Nc1sc(Cc2ccccc2)c(C)c1C(N)=O	2	3	-8	23*	-10	3
CC(C)C(C)NC(=O)CSc1nc2scc(-c3ccco3)c2c(=O)n1-c1ccccc1 (stereo not given)	-2	-1	2	5	8	-9
O=C(Nc1ccc(C(=O)N2CCN(c3ccc(Cl)cc3)CC2)cc1)C1=CSCCO1	2	3	-1	0	-20	-6
CN(Cc1ccccc1)C(=O)OCc1cn(Cc2cc(F)cc(F)c2)nn1	-1	8	-2	7	4	4
Cc1ccc(NC(=O)N2C3CCCC2CC(NC(=O)C2CC2)C3)cc1 (stereo not given)	2	-3	5	-5	9	-8
CC(=O)N1N=C(c2ccco2)CC1c1ccc(Cl)o1 (stereo not given)	33*	6	11	11	0	0
Cc1ccccc1NC(=O)CN1CCN(c2nc(-c3ccccc3)cs2)CC1	1	1	0	-6	-9	-1
O=S(=O)(O)c1cc(O)c2ccc(Nc3ccccc3)cc2c1	64*	36*	32*	28*	17	14
COC(=O)N/N=C1/C/C(=N\NC(=O)OC)c2ccccc21	-8	-10	32*	-3	50*	5
COc1ccc(S(=O)(=O)N2CCN(C(=O)C3CCCO3)CC2)cc1 (stereo not given)	0	-5	5	-2	-4	-3
COc1ccc(CNC(=O)C2CCN(c3nnc(N4CCCC4=O)s3)CC2)cc1	22*	3	3	-4	-4	-7
Cc1ccc(NC(=O)CN(C)c2ccc(S(=O)(=O)N3CCCC3)cn2)cc1	2	-1	-4	-3	0	0
CCOc1cc(CCNC(=O)c2cc3ccsc3n2C)ccc1OC	3	-1	3	0	-5	3
CC(C)C[C@H]1COc2cccc(F)c2S(=O)(=O)N1Cc1cn(CCC2OCCCO2)nn1	-3	-3	0	-1	5	-7
COC(=O)c1ccc2nc(-c3ccc(Cl)cc3)c(Cc3ccccc3OC)n2c1	20	9	2	2	-4	-2
CCCCNC(=O)C[C@H]1C[C@@]2(C(=O)OCC)CCCC3=C2N(CCC3)C1=O	0	2	4	0	3	-9
O=Cc1ccc(Oc2ccc(F)cc2)nc1	-1	0	-5	-2	-1	-3
O=C(CSc1nnc(-c2ccccc2)n1Cc1ccco1)Nc1ccc(Oc2ccccc2)cc1	2	2	0	8	5	-3
CCCC1CCC2(CC1)CCC2OC(=S)Nc1ccccc1Cl (stereo not given)	-1	-2	5	1	-6	-5
Cc1cccc(-c2nnc(SCC(=O)NC3CCCC3)o2)c1	-1	1	2	-2	7	-2
COC(=O)c1ccc2nc(C3CCCCC3)c(Cc3ccc(C)cc3)n2c1	23*	11	-3	2	-3	-5
COCCOC(=O)c1[nH]c2c(c1C)C(=O)CC(c1ccco1)C2 (stereo not given)	33*	13	16*	15	8	17
CCOC(=O)N1CCN(C(=O)C[C@H]2C[C@@]3(C(=O)OC)C(=C[C@H](C4CCCC4)O[C@@H]3C)N(CCc3ccc(OC)c(OC)c3)C2=O)CC1	1	2	-6	-1	9	3
CCCCCCNC(=O)C1CSCCS(=O)(=O)N1Cc1ccc(C)cc1 (stereo not given)	4	-10	8	-4	-9	-2
CCOC(=O)COc1c(C=O)cc(Br)cc1OC	28*	1	0	2	6	-3
SMILES	UHRF1 binding	MBD2 DNA inh	LEDGF integ inh	PRMT1 FP inh	TDP2 absorb	SIAE inh
C[C@H]1COc2cc(Br)ccc2S(=O)(=O)N1Cc1cn(Cc2ccc(Cl)cc2)nn1	3	-4	0	-5	-5	-3
COCCn1c(C)cc(/C=C2\NC(=S)N(C)C2=O)c1C	-9	-13	2	22*	-5	2
O=C(OCC#CCSc1nnc(-c2cccc3ccccc23)o1)c1ccc(OC(F)F)cc1	1	-3	1	5	-1	1
COc1ccc(NC(=O)CN(C)C(=O)c2cc(-c3ccco3)nc3ccccc23)cc1	29*	12	11	17	2	6
O=C(CCNC(=O)c1ccc(Cl)cc1)Nc1ncccc1O	-2	7	-1	8	-4	0
Cc1cc(Cl)ccc1OCCCC(=O)OCC(=O)c1c(N)n(C)c(=O)n(C)c1=O	0	7	1	1	2	-6
CCOc1ccc(-n2nnc3c(=O)n(C/C=C/c4ccccc4)cnc32)cc1	23*	-1	1	3	7	-6
COC(=O)c1sccc1NC(=O)c1csc(C)c1	22*	5	5	1	-12	-6
COc1cc(O)c(CC=C(C)C)c(O)c1C(=O)CCc1ccc(O)cc1	23*	1	-3	1	6	-22
COc1cc(C(=O)NNC(=O)c2ccc(NC(=O)C(C)(C)C)cc2)cc(OC)c1OC	32*	4	-4	2	-1	-13
CC1=C(C(=O)OC(C)C)C(c2cccnc2)C2=C(CCCC2=O)N1 (stereo not given)	91*	-1	1	-2	-4	-9
Cc1cccc(C)c1NC(=O)C1(NC(=O)Cn2cccc([N+](=O)[O-])c2=O)CCCCC1	24*	3	-3	3	-3	-2
CC(=O)Nc1ccc(S(=O)(=O)Nc2ncccn2)cc1	5	-2	0	0	7	-2
COC(=O)CCC(=O)Nc1sc(Cc2ccccc2)c(C)c1C(N)=O	7	1	2	24*	0	-2
Cc1cc(O)c(-c2cc(O)c(C)cc2O)cc1O	-4	-7	6	87*	18	10
COc1cccc(NC(=O)CN(C)C(=O)CSCC(=O)Nc2ccc(C)cc2)c1	29*	2	0	2	0	4
